From ChEMBL document CHEMBL3244330, “Structure--activity relationships of n-substituted dopamine and 2-amino-6,7-dihydroxy-1,2,3,4-tetrahydronaphthalene analogues: behavioral effects in lesioned and reserpinized mice” (J Med Chem, 1979)
The source made the active and inactive calls. The rule behind the calls is not given here.

How the values were obtained:
Mus musculus [1] = experiment: Reversal of reserpine-induced catalepsy in ip dosed Swiss albino (CD1) mouse; type: functional
Procedure, shortened: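 Male Swiss albino CD1 mice, 5 weeks old, got reserpine 5 mg/kg ip, then α-MTM 250 mg/kg ip 17 h later, then the test drug ip 4 h after that. Catalepsy was scored by the rubber-stopper test (time to step off the stopper). At least four doses were used, with ≥8 mice per dose. ED50 was taken from a log-probit plot of percent responders against dose.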

Mus musculus [2] = experiment: Postural effect on caudectomized Swiss albino mouse assessed as latency to onset time of asymmetric postural effect at 25.4 mg/kg, ip; type: functional; conditions: route intraperitoneal
Procedure, shortened: (§1)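 Male Swiss albino Hale-Stoner mice with a right caudectomy made by suction. A lesion was accepted if the mouse responded to apomorphine 4 weeks after surgery. Compounds were dissolved in 0.9% saline and injected ip at random into groups of six, with a maximum dose of 0.348 mmol/kg. 18 mice were used per compound, and mice were retested after 5–6 day intervals. Onset and duration of the asymmetric posture are reported as mean ± SE from six animals.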

Mus musculus [3] = experiment: Postural effect on caudectomized Swiss albino mouse assessed as time duration of asymmetric posture at 50.8 mg/kg, ip; type: functional; conditions: route intraperitoneal
Procedure, shortened: (§2)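 Male Swiss albino Hale-Stoner mice given a right caudectomy by suction. The lesion counted as successful if the mice reacted to apomorphine 4 weeks later. Drug was given ip in 0.9% saline, up to 0.348 mmol/kg, to randomised groups of six, with 5-6 days before reuse. Onset and duration of asymmetric posture are reported as mean ± SE from six animals.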

Mus musculus [4] = experiment: Postural effect on caudectomized Swiss albino mouse assessed as time duration of asymmetric posture at 25.4 mg/kg, ip; type: functional; conditions: route intraperitoneal; procedure, shortened: as §1
Mus musculus [5] = experiment: Postural effect on caudectomized Swiss albino mouse assessed as latency to onset time of asymmetric postural effect at 50.8 mg/kg, ip; type: functional; conditions: route intraperitoneal; procedure, shortened: as §1
Mus musculus [6] = experiment: Postural effect on caudectomized Swiss albino mouse assessed as latency to onset time of asymmetric postural effect at 104.8 mg/kg, ip; type: functional, organism-based; parameters: dose 104.8 mg/kg; procedure, shortened: as §1
Mus musculus [7] = experiment: Postural effect on caudectomized Swiss albino mouse assessed as latency to onset time of asymmetric postural effect at 96 mg/kg, ip; type: functional, organism-based; parameters: dose 96 mg/kg; procedure, shortened: as §1
Mus musculus [8] = experiment: Postural effect on caudectomized Swiss albino mouse assessed as latency to onset time of asymmetric postural effect at 90.8 mg/kg, ip; type: functional, organism-based; parameters: dose 90.8 mg/kg; procedure, shortened: as §1
Mus musculus [9] = experiment: Postural effect on caudectomized Swiss albino mouse assessed as time duration of asymmetric posture at 34.2 mg/kg, ip; type: functional; conditions: route intraperitoneal; procedure, shortened: as §1
Mus musculus [10] = experiment: Postural effect on caudectomized Swiss albino mouse assessed as time duration of asymmetric posture at 68.4 mg/kg, ip; type: functional; conditions: route intraperitoneal; procedure, shortened: as §2
Mus musculus [11] = experiment: Postural effect on caudectomized Swiss albino mouse assessed as latency to onset time of asymmetric postural effect at 68.4 mg/kg, ip; type: functional; conditions: route intraperitoneal; procedure, shortened: as §1
Mus musculus [12] = experiment: Postural effect on caudectomized Swiss albino mouse assessed as latency to onset time of asymmetric postural effect at 34.2 mg/kg, ip; type: functional; conditions: route intraperitoneal; procedure, shortened: as §1
Mus musculus [13] = experiment: Postural effect on caudectomized Swiss albino mouse assessed as latency to onset time of asymmetric postural effect at 858 mg/kg, ip; type: functional; conditions: route intraperitoneal
Mus musculus [14] = experiment: Postural effect on caudectomized Swiss albino mouse assessed as time duration of asymmetric posture at 858 mg/kg, ip; type: functional; conditions: route intraperitoneal
Mus musculus [15] = experiment: Postural effect on caudectomized Swiss albino mouse assessed as time duration of asymmetric posture at 107.2 mg/kg, ip; type: functional; conditions: route intraperitoneal
Procedure, shortened: (§3)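 Male Swiss albino Hale-Stoner mice with right caudectomy by suction, used if responsive to apomorphine 4 weeks post-lesion. Compound in 0.9% saline given ip, maximum 0.348 mmol/kg. 18 mice per compound in random groups of six, retested after 5–6 day intervals. Onset latency and duration of asymmetric posture recorded; mean ± SE from six animals.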

Mus musculus [16] = experiment: Postural effect on caudectomized Swiss albino mouse assessed as latency to onset time of asymmetric postural effect at 107.2 mg/kg, ip; type: functional; conditions: route intraperitoneal; procedure, shortened: as §3
Mus musculus [17] = experiment: Postural effect on caudectomized Swiss albino mouse assessed as latency to onset time of asymmetric postural effect at 26.8 mg/kg, ip; type: functional, organism-based; parameters: dose 26.8 mg/kg; procedure, shortened: as §3
Mus musculus [18] = experiment: Postural effect on caudectomized Swiss albino mouse assessed as time duration of asymmetric posture at 59.8 mg/kg, ip; type: functional; conditions: route intraperitoneal; procedure, shortened: as §2
Mus musculus [19] = experiment: Postural effect on caudectomized Swiss albino mouse assessed as time duration of asymmetric posture at 29.9 mg/kg, ip; type: functional; conditions: route intraperitoneal; procedure, shortened: as §1
Mus musculus [20] = experiment: Postural effect on caudectomized Swiss albino mouse assessed as latency to onset time of asymmetric postural effect at 29.9 mg/kg, ip; type: functional; conditions: route intraperitoneal; procedure, shortened: as §1
Mus musculus [21] = experiment: Postural effect on caudectomized Swiss albino mouse assessed as latency to onset time of asymmetric postural effect at 59.8 mg/kg, ip; type: functional; conditions: route intraperitoneal; procedure, shortened: as §1
Mus musculus [22] = experiment: Postural effect on caudectomized Swiss albino mouse assessed as latency to onset time of asymmetric postural effect at 51.9 mg/kg, ip; type: functional, organism-based; parameters: dose 51.9 mg/kg; procedure, shortened: as §3
Mus musculus [23] = experiment: Postural effect on caudectomized Swiss albino mouse assessed as latency to onset time of asymmetric postural effect at 120 mg/kg, ip; type: functional, organism-based; parameters: dose 120 mg/kg; procedure, shortened: as §1
Mus musculus [24] = experiment: Postural effect on caudectomized Swiss albino mouse assessed as latency to onset time of asymmetric postural effect at 1 mg/kg, ip; type: functional; conditions: route intraperitoneal; procedure, shortened: as §1
Mus musculus [25] = experiment: Postural effect on caudectomized Swiss albino mouse assessed as time duration of asymmetric posture at 1 mg/kg, ip; type: functional; conditions: route intraperitoneal; procedure, shortened: as §1

## CCCN(CCc1ccc(O)c(O)c1)CC(C)C.Cl
Mus musculus [1]
  ED50: 7.4 mg/kg
Mus musculus [2]
  Time: 2.8 min
Mus musculus [3]
  Time: 39 min
Mus musculus [4]
  Time: 18 min
Mus musculus [5]
  Time: 2.6 min

## CCCCN(CCCC)CCc1ccc(O)c(O)c1
Mus musculus [6]
  Activity: inactive

## CN(C)CCc1ccc(O)c(O)c1
Mus musculus [7]
  Activity: inactive

## CCCCNCCc1ccc(O)c(O)c1
Mus musculus [8]
  Activity: inactive

## CCCCCN(CCC)CCc1ccc(O)c(O)c1.Cl
Mus musculus [1]
  ED50: 8.7 mg/kg
Mus musculus [9]
  Time: 17.4 min
Mus musculus [10]
  Time: 20.6 min
Mus musculus [11]
  Time: 4.2 min
Mus musculus [12]
  Time: 3.7 min

## CCCCCN(C)CCc1ccc(O)c(O)c1.Cl
Mus musculus [1]
  ED50: 46 mg/kg

## N[C@@H](Cc1ccc(O)c(O)c1)C(=O)O [LEVODOPA]
Mus musculus [1]
  ED50: 248 mg/kg
Mus musculus [13]
  Time: 17.7 min
Mus musculus [14]
  Time: 24 min

## CN(CCc1ccccc1)CCc1ccc(O)c(O)c1.Cl
Mus musculus [1]
  ED50: 101 mg/kg
Mus musculus [15]
  Time: 21.2 min
Mus musculus [16]
  Time: 6.9 min
Mus musculus [17]
  Activity: inactive

## Br.CCCN(CCC)C1CCc2cc(O)c(O)cc2C1 (stereo not drawn)
Mus musculus [1]
  ED50: 1.6 mg/kg
Mus musculus [18]
  Time: 31.5 min
Mus musculus [19]
  Time: 17 min
Mus musculus [20]
  Time: 2.8 min
Mus musculus [21]
  Time: 2 min

## CCCCCNCCc1ccc(O)c(O)c1
Mus musculus [8]
  Activity: inactive

## Oc1ccc(CCN(CCc2ccccc2)CCc2ccccc2)cc1O
Mus musculus [22]
  Activity: inactive

## CCCN(C)CCc1ccc(O)c(O)c1.Cl
Mus musculus [1]
  ED50: 55 mg/kg
Mus musculus [23]
  Activity: Active

## CN1CCc2cccc3c2[C@H]1Cc1ccc(O)c(O)c1-3.CN1CCc2cccc3c2[C@H]1Cc1ccc(O)c(O)c1-3.Cl.Cl.O [APOMORPHINE HYDROCHLORIDE]
Mus musculus [1]
  ED50: 0.11 mg/kg
Mus musculus [24]
  Time: 4.6 min
Mus musculus [25]
  Time: 12.8 min
